Experimental data as given in ChEMBL document CHEMBL4190389, “Synthesis and activity of di- or trisubstituted N-(phenoxyalkyl)- or N-{2-[2-(phenoxy)ethoxy]ethyl}piperazine derivatives on the central nervous system” (Bioorg Med Chem Lett, 2018).
The source made the active and inactive calls. The calls are words filed in the database; no cut-off is given here.

Key:
[1] = target: T1, 5-hydroxytryptamine receptor 7 (Homo sapiens, UniProt P34969); experiment: Agonist activity at human 5-HT7 receptor expressed in CHO-K1 cells assessed as increase in serotonin-induced cAMP level after 1 hr by TR-FRET assay relative to serotonin; format: functional, cell-based
[2] = target: T1, 5-hydroxytryptamine receptor 7; experiment: Antagonist activity at human 5-HT7 receptor expressed in CHO-K1 cells assessed as decrease in serotonin-induced cAMP level after 1 hr by TR-FRET assay relative to control; format: functional, cell-based
[3] = Neurotoxicity in ip dosed Albino Swiss CD-1 mouse assessed as minimum dose required to induce motor impairment treated 30 mins prior to test by rotarod test; format: toxicity, organism-based; settings: in vivo
[4] = Protection index, ratio of TD50 for motor impairment in ip dosed Swiss albino CD-1 mouse to ED50 for protection against 50 Hz current-induced seizures in ip dosed Swiss albino CD-1 mouse; format: toxicity, organism-based, Swiss CD-1; settings: in vivo, read-out: Ratio TD50/ED50
Mus musculus [5] = experiment: Antiallodynic activity in oxaliplatin-induced Albino Swiss CD-1 mouse allodynia model assessed as effect on jumping at 30 mg/kg, ip measured after 60 mins by cold plate test; format: functional, organism-based
Mus musculus [6] = experiment: Toxicity in Albino Swiss CD-1 mouse assessed as death at 30 to 100 mg/kg, ip; format: organism-based; settings: in vivo
Method in brief: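 Deaths counted in mice during maximal electroshock (MES) seizure testing after i.p. dosing, 6 mice per dose (3 or 1 at some top doses); recorded as number dead/number tested alongside protection and rotarod motor impairment (10 rpm); untreated control group included.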

Mus musculus [7] = experiment: Antinociceptive activity in STZ-induced Albino Swiss CD-1 mouse model of thermal-induced nociception assessed as increase in latency to respond with hind paw lick or jumping at 30 mg/kg, ip measured after 60 mins by hot plate test; format: functional, organism-based
[8] = target: T2, 5-hydroxytryptamine receptor 1A (Homo sapiens) (UniProt P08908); experiment: Displacement of [3H]8-OH-DPAT from recombinant human 5-HT1A receptor expressed in HEK293 cell membranes at 10^-5 M after 60 mins by liquid scintillation counting method
T2 sequence (whole entry): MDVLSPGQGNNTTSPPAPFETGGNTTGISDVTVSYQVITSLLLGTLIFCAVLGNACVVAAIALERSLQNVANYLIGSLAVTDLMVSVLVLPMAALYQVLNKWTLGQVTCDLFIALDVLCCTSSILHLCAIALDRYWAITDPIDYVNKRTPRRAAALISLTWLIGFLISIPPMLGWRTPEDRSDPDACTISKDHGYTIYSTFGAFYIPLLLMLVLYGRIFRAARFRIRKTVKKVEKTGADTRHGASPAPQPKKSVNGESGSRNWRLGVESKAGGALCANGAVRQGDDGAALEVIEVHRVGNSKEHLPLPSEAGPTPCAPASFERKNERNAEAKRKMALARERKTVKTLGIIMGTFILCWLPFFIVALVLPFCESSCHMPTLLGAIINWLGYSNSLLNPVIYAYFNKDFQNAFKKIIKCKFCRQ

[9] = target: 5-hydroxytryptamine receptor 6 (Homo sapiens, UniProt P50406); experiment: Displacement of [3H]LSD from recombinant human 5-HT6 receptor expressed in CHO cells cell membranes after 60 mins by liquid scintillation counting method
Mus musculus [10] = experiment: Anxiolytic-like activity in Albino Swiss CD-1 mouse assessed as increase in number of punished crossings at 5 to 10 mg/kg, ip administered for 30 mins prior to test measured for 1 min by four-plate test; format: functional, organism-based
Method in brief: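 Four-plate test in mice, i.p., 30 min before test; vehicle 0.9% NaCl; doses 1.25–10 mg/kg; number of punished crossings counted; mean ± SEM, n = 8–10 mice per group; ANOVA F statistics.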

[11] = target: T3, Alpha-1A adrenergic receptor (Homo sapiens) (UniProt P35348); experiment: Displacement of [3H]prazosin from recombinant human alpha1 adrenoceptor expressed in CHO cell membranes at 10^-5 M after 30 mins by liquid scintillation counting method
T3 sequence (whole entry): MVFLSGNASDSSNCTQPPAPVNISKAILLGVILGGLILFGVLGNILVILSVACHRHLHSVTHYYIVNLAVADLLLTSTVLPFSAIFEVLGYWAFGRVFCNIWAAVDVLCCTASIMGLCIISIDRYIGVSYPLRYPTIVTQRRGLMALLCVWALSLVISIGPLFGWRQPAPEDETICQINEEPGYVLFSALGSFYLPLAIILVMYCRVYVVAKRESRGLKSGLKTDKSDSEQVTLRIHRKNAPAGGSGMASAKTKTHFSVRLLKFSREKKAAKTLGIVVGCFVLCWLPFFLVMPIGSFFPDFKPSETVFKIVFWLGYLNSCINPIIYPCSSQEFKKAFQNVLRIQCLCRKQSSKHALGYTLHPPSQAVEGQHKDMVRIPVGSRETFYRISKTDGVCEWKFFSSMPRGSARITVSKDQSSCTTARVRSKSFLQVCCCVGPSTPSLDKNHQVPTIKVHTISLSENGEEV

[12] = target: 5-hydroxytryptamine receptor 2A (Homo sapiens, UniProt P28223); experiment: biochemical; format: cell-based, HEK293;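 further: radioligand displacement of [3H]ketanserin binding at human 5-HT2A receptor in membranes from HEK293 cells, 60 min incubation, read by liquid scintillation counting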
[13] = target: T1, 5-hydroxytryptamine receptor 7; experiment: biochemical; format: cell-based, CHO
Mus musculus [14] = experiment: Anticonvulsant activity in ip dosed Albino Swiss CD-1 mouse assessed as dose required to protect against 50 Hz current-induced seizure; format: functional; settings: Swiss CD-1, ip
Mus musculus [15] = experiment: Anticonvulsant activity in Albino Swiss CD-1 mouse assessed as protection against 50 Hz current-induced seizure at 100 mg/kg, ip; format: functional, organism-based
Mus musculus [16] = experiment: Antiallodynic activity in oxaliplatin-induced Albino Swiss CD-1 mouse allodynia model assessed as effect on shaking at 30 mg/kg, ip measured after 60 mins by cold plate test; format: functional, organism-based
Mus musculus [17] = experiment: Toxicity in Albino Swiss CD-1 mouse assessed as effect on locomotory activity at 5 to 10 mg/kg, ip administered for 30 mins prior to test measured for 1 min; format: organism-based; settings: in vivo
Method in brief: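 Mice dosed i.p. 30 min before test; vehicle groups received 0.9% NaCl. Spontaneous locomotion scored as number of crossings during a 1-min session. Each dose compared with its own vehicle group by Student t-test; mean ± SEM, n = 8–10 mice per group.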

Mus musculus [18] = experiment: Antiallodynic activity in oxaliplatin-induced Albino Swiss CD-1 mouse allodynia model assessed as effect on decrease in abnormal movement at 30 mg/kg, ip measured after 60 mins by cold plate test; format: functional, organism-based
Mus musculus [19] = experiment: Antidepressant-like activity in Albino Swiss CD-1 mouse assessed as immobility time at 20 mg/kg, ip administered 30 mins prior to test measured for last 4 mins of 6 mins observation by forced swim test (reference value: 153.9 to 201.9 secs); format: functional
Mus musculus [20] = experiment: Antidepressant-like activity in Albino Swiss CD-1 mouse assessed as immobility time at 5 mg/kg, ip administered 30 mins prior to test measured for last 4 mins of 6 mins observation by forced swim test (reference value: 153.9 to 201.9 secs); format: functional
D(2) dopamine receptor [21] = target: T4, D(2) dopamine receptor (Homo sapiens, UniProt P14416); experiment: Displacement of [3H]methylspiperonee from recombinant human D2 receptor expressed in HEK293 cell membranes at 10^-5 M after 60 mins by liquid scintillation counting method
Mus musculus [22] = experiment: Antidepressant-like activity in Albino Swiss CD-1 mouse assessed as immobility time at 10 mg/kg, ip administered 30 mins prior to test measured for last 4 mins of 6 mins observation by forced swim test (reference value: 153.9 to 201.9 secs); format: functional
Mus musculus [23] = experiment: Antiallodynic activity in STZ-induced Albino Swiss CD-1 mouse allodynia model assessed as increase in paw withdrawal latency time at 30 mg/kg, ip measured after 60 mins by Von Frey test; format: functional, organism-based
Mus musculus [24] = experiment: Antiallodynic activity in oxaliplatin-induced Albino Swiss CD-1 mouse allodynia model assessed as effect on hind paw licking at 30 mg/kg, ip measured after 60 mins by cold plate test; format: functional, organism-based
Mus musculus [25] = experiment: Anxiolytic-like activity in Albino Swiss CD-1 mouse assessed as increase in number of punished crossings at 1.25 mg/kg, ip administered for 30 mins prior to test measured for 1 min by four-plate test; format: functional, organism-based
Method in brief: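 Four-plate test in mice; compounds or clorazepate given i.p. 30 min before testing, vehicle 0.9% NaCl; read-out was number of punished crossings; mean ± SEM, n = 8–10 mice per group; doses compared with one-way statistics (F) against vehicle.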

D(2) dopamine receptor [26] = target: T4, D(2) dopamine receptor; experiment: Agonist activity at human D2 receptor expressed in CHO-K1 cells co-expressing Galphaqi5 assessed as increase apomorphine-induced calcium mobilization measured for 30 secs by aequorin-derived luminescence assay relative to apomorphine; format: functional, cell-based

T1 sequence (P34969 whole entry): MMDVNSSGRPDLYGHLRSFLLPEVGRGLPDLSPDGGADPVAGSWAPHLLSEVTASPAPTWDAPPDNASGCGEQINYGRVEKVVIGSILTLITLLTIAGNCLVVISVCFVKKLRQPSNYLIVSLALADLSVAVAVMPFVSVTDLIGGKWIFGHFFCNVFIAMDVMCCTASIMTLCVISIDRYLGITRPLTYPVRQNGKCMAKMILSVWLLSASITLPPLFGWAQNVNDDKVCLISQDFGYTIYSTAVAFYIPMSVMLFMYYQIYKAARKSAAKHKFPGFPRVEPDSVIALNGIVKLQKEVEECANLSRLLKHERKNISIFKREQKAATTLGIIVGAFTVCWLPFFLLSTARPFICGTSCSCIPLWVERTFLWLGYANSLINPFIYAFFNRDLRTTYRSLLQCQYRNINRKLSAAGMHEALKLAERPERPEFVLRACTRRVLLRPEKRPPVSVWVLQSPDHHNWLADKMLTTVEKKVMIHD
T4 sequence (P14416 whole entry): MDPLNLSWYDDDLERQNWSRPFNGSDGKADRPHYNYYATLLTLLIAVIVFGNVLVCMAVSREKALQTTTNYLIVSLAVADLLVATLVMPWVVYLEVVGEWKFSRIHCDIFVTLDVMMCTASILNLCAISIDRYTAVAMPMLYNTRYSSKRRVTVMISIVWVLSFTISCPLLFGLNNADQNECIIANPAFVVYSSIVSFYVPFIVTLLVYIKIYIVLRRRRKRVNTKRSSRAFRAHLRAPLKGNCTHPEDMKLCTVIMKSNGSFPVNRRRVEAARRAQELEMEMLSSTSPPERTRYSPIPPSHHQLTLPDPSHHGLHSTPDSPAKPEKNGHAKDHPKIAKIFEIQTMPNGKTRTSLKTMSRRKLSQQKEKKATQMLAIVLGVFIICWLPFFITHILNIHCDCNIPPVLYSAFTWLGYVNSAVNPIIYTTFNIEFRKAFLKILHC
Sequence of 5-hydroxytryptamine receptor 2A (P28223 whole entry): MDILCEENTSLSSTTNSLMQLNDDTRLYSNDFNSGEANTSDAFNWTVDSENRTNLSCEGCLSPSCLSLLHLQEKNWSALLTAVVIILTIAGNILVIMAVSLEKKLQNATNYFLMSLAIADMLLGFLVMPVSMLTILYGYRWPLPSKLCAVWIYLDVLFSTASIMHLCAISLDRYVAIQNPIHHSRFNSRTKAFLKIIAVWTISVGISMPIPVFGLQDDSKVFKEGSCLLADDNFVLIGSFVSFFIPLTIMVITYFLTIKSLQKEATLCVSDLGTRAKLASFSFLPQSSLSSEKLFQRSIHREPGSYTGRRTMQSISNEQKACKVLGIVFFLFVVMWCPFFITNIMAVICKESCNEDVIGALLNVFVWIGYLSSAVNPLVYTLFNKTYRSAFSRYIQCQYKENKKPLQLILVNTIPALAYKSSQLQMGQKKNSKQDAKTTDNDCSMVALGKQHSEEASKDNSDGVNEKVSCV
Sequence of 5-hydroxytryptamine receptor 6 (P50406 whole entry): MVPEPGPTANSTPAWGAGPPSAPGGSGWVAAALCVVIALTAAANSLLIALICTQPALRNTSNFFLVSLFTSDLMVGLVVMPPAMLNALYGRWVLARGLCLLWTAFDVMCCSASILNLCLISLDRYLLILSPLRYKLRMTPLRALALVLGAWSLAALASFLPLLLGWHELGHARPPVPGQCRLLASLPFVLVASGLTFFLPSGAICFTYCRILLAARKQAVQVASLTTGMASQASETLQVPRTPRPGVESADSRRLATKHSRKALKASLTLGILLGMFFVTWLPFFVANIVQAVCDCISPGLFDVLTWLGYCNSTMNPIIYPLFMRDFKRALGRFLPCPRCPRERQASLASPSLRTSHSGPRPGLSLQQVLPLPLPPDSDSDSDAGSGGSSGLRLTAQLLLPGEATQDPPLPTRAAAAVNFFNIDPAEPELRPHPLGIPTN

## CC1CCN(CC[C@H]2CCCN2S(=O)(=O)c2cccc(O)c2)CC1
[1]
  Emax: -1%
[2]
  Emax: -1%

## Cc1cc(C)c(C)c(OCCOCCN2CCN(CCO)CC2)c1.Cl.Cl
[3]
  TD50 at 0.5 h: 74.9 mg/kg
[4]
  selectivity ratio: 3.07
Mus musculus [5]
  Activity: inactive
Mus musculus [6]
  Activity: Non-Toxic
Mus musculus [7]
  Activity: inactive
[8]
  inhibition: inactive
[9]
  Ki: > 5 µM
Mus musculus [10]
  Activity: inactive
[11]
  inhibition: inactive
[12]
  Ki: > 5 µM
[13]
  Ki: 3.14 µM
Mus musculus [14]
  ED50: 24.4 mg/kg
Mus musculus [15]
  Activity: Active
Mus musculus [16]
  Activity: inactive
Mus musculus [17]
  Activity: Non-Toxic
Mus musculus [18]
  Activity: inactive
Mus musculus [19]
  Time: 176.4 s
Mus musculus [20]
  Time: 171.8 s
D(2) dopamine receptor [21]
  inhibition: inactive
Mus musculus [22]
  Time: 184.9 s
Mus musculus [23]
  Activity: Active
Mus musculus [24]
  Activity: inactive

## O=C(O)C1N=C(c2ccccc2)c2cc(Cl)ccc2NC1=O (stereo unspecified)
Mus musculus [25]
  Activity: Active

## CN(C)CCCN1c2ccccc2Sc2ccc(Cl)cc21
D(2) dopamine receptor [26]
  Emax: 5%
